Reference: ChEMBL document CHEMBL2203149, “Carvacrol decreases neuronal excitability by inhibition of voltage-gated sodium channels” (J Nat Prod, 2012)
Activity calls are given as the source filed them.

Legend:
[1] = Effect on action potential in Wistar rat DRG neuron assessed as duration at half maximal amplitute at 0.1 mM after 12 to 48 hrs by patch-clamp recordings (reference value: 1.6 +/- 0.1 ms); type: functional
[2] = Effect on action potential in Wistar rat DRG neuron assessed as input resistance at 0.6 mM after 12 to 48 hrs by patch-clamp recordings (reference value: 25.5 +/- 2.1 Momega); type: functional
[3] = Effect on action potential in Wistar rat DRG neuron assessed as duration at half maximal amplitute at 3 mM by intracellular recording (reference value: 1.6 +/- 0.1 ms)
[4] = Effect on action potential in Wistar rat DRG neuron assessed as input resistance at 0.03 mM after 12 to 48 hrs by patch-clamp recordings (reference value: 25.5 +/- 2.1 Momega); type: functional
[5] = Effect on action potential in Wistar rat DRG neuron assessed as maximum descendant inclination at 0.03 mM by intracellular recording (reference value: -104.7 +/- 3.6 V/s)
[6] = Effect on action potential in Wistar rat DRG neuron assessed as duration at half maximal amplitute at 0.03 mM after 12 to 48 hrs by patch-clamp recordings (reference value: 1.6 +/- 0.1 ms); type: functional
[7] = Effect on action potential in Wistar rat DRG neuron assessed as maximum ascendant inclination at 0.3 mM after 12 to 48 hrs by patch-clamp recordings (reference value: 151.2 +/- 6.2 V/s); type: functional
[8] = Effect on action potential in Wistar rat DRG neuron assessed as amplitude reduction at 0.1 mM after 12 to 48 hrs by patch-clamp recordings (reference value: 79 +/- 1.3 mV); type: functional
[9] = Effect on action potential in Wistar rat DRG neuron assessed as maximum ascendant inclination at 0.6 mM after 12 to 48 hrs by patch-clamp recordings (reference value: 151.2 +/- 6.2 V/s); type: functional
[10] = Effect on action potential in Wistar rat DRG neuron assessed as maximum ascendant inclination at 0.03 mM after 12 to 48 hrs by patch-clamp recordings (reference value: 151.2 +/- 6.2 V/s); type: functional
Sciatic nerve [11] = experiment: Reduction in peak-to-peak amplitude of compound action potential in Wistar rat sciatic nerve at 0.3 mM after 180 mins by electrophysiology; type: functional, tissue-based
In short: (§1)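 Evoked compound action potentials in Wistar rat sciatic nerve, recorded 40–50 mm from the stimulating electrodes and sampled at 20 kHz. The segment was bathed in Locke's solution carrying the drug (0.03–1 mM) after at least 30 min of stable amplitude. Exposure lasted 180 min, then 180 min washout. Peak-to-peak amplitude, n = 5 per concentration; IC50 from a logistic fit at 180 min.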

[12] = Effect on action potential in Wistar rat DRG neuron assessed as maximum descendant inclination at 3 mM after 12 to 48 hrs by patch-clamp recordings (reference value: -104.7 +/- 3.6 V/s); type: functional
[13] = Effect on action potential in Wistar rat DRG neuron assessed as input resistance at 0.1 mM after 12 to 48 hrs by patch-clamp recordings (reference value: 25.5 +/- 2.1 Momega); type: functional
[14] = Effect on action potential in Wistar rat DRG neuron assessed as duration at half maximal amplitute at 0.3 mM after 12 to 48 hrs by patch-clamp recordings (reference value: 1.6 +/- 0.1 ms); type: functional
Sciatic nerve [15] = experiment: Reduction in peak-to-peak amplitude of compound action potential in Wistar rat sciatic nerve at 1 mM after 180 mins and measured after 180 mins washout by electrophysiology; type: functional, tissue-based; in short: as §1
[16] = Effect on action potential in Wistar rat DRG neuron assessed as maximum descendant inclination at 0.1 mM by intracellular recording (reference value: -104.7 +/- 3.6 V/s)
[17] = Effect on action potential in Wistar rat DRG neuron assessed as amplitude reduction at 3 mM after 12 to 48 hrs by patch-clamp recordings (reference value: 79 +/- 1.3 mV); type: functional
[18] = Reduction in amplitude of compound action potential in frog sciatic nerve by electrophysiology; type: functional, tissue-based, Anura
[19] = Effect on action potential in Wistar rat DRG neuron assessed as maximum descendant inclination at 0.6 mM by intracellular recording (reference value: -104.7 +/- 3.6 V/s)
[20] = Effect on action potential in Wistar rat DRG neuron assessed as maximum ascendant inclination at 0.1 mM after 12 to 48 hrs by patch-clamp recordings (reference value: 151.2 +/- 6.2 V/s); type: functional
[21] = […] of Wistar rat sciatice nerve fiber excitability assessed as increase in chronaxy measured as time at 0.6 mM (reference value: 59.6 +/- 1.2 microsec); type: functional
[22] = Effect on action potential in Wistar rat DRG neuron assessed as amplitude reduction at 0.03 mM after 12 to 48 hrs by patch-clamp recordings (reference value: 79 +/- 1.3 mV); type: functional
[23] = Effect on action potential in Wistar rat DRG neuron assessed as amplitude reduction at 1 mM after 12 to 48 hrs by patch-clamp recordings (reference value: 79 +/- 1.3 mV); type: functional
[24] = Effect on action potential in Wistar rat DRG neuron assessed as maximum descendant inclination at 0.3 mM by intracellular recording (reference value: -104.7 +/- 3.6 V/s)
Sciatic nerve [25] = experiment: Inhibition of second component amplitude of compound action potential in Wistar rat Abeta and Agamma sciatic nerve within 60 mins by electrophysiology; type: functional, tissue-based; in short: as §1
[26] = Effect on action potential in Wistar rat DRG neuron assessed as elevation in current threshold levels at 0.03 to 3 mM after 12 to 48 hrs by intracellular recordings relative to control
[27] = Reduction in amplitude of compound action potential in bullfrog sciatic nerve at 0.5 mM after 15 mins by electrophysiology; type: functional, Rana catesbeiana; settings: Aquarana catesbeiana, 0.25 h
[28] = Effect on action potential in Wistar rat DRG neuron assessed as resting potential at 0.6 mM after 12 to 48 hrs by patch-clamp recordings (reference value: -60 +/- 1.1 mV); type: functional
[29] = Effect on action potential in Wistar rat DRG neuron assessed as input resistance at 1 mM after 12 to 48 hrs by patch-clamp recordings (reference value: 25.5 +/- 2.1 Momega); type: functional
[30] = Effect on action potential in Wistar rat DRG neuron assessed as maximum descendant inclination at 1 mM by intracellular recording (reference value: -104.7 +/- 3.6 V/s)
[31] = Effect on action potential in Wistar rat DRG neuron assessed as duration at half maximal amplitute at 0.6 mM after 12 to 48 hrs by patch-clamp recordings (reference value: 1.6 +/- 0.1 ms); type: functional
Sciatic nerve [32] = experiment: Reduction in peak-to-peak amplitude of compound action potential in Wistar rat sciatic nerve at 1 mM after 180 mins by electrophysiology; type: functional, tissue-based
In short: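 Sciatic nerve from Wistar rats (200–300 g, both sexes) held in a moist chamber, with a 15–20 mm segment immersed in Locke's solution that carried the drug (DMSO ≤0.2% v/v). One end was stimulated and evoked CAPs were recorded 40–50 mm away. Exposure lasted 180 min and began after at least 30 min of stable amplitude. Read-out was peak-to-peak amplitude, at 18–22 °C, n = 5, followed by 180 min washout.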

[33] = Effect on action potential in Wistar rat DRG neuron assessed as resting potential at 0.03 mM after 12 to 48 hrs by patch-clamp recordings (reference value: -60 +/- 1.1 mV); type: functional
[34] = Effect on action potential in Wistar rat DRG neuron assessed as input resistance at 0.3 mM after 12 to 48 hrs by patch-clamp recordings (reference value: 25.5 +/- 2.1 Momega); type: functional
[35] = Effect on action potential in Wistar rat DRG neuron assessed as resting potential at 0.1 mM after 12 to 48 hrs by patch-clamp recordings (reference value: -60 +/- 1.1 mV); type: functional
Rattus norvegicus [36] = organism: Rattus norvegicus; experiment: Inhibition of voltage-gated sodium channel of […] rat dissociated DRG neuron assessed as inhibition of current induced of voltage-gated sodium current at holding potential by patch-clamp recordings; settings: concentration not given here
[37] = Effect on action potential in Wistar rat DRG neuron assessed as input resistance at 3 mM after 12 to 48 hrs by patch-clamp recordings (reference value: 25.5 +/- 2.1 Momega); type: functional
Sciatic nerve [38] = experiment: Inhibition of first component amplitude of compound action potential in Wistar rat Aalpha sciatic nerve after 180 mins by electrophysiology; type: functional, tissue-based; in short: as §1
[39] = Effect on action potential in Wistar rat DRG neuron assessed as maximum ascendant inclination at 3 mM after 12 to 48 hrs by patch-clamp recordings (reference value: 151.2 +/- 6.2 V/s); type: functional
Rattus norvegicus [40] = organism: Rattus norvegicus; experiment: Inhibition of voltage-gated sodium channel of Wistar rat dissociated DRG neuron assessed as inhibition of current induced of voltage-gated sodium current at -100 mV holding potential with 5 sec intervals at 3 mM after 120 secs by patch-clamp recordings
In short: (§2)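 Wistar rat DRG neurons dissociated with 1 mg/mL collagenase I (75 min) and 2.5 mg/mL trypsin (15 min) at 37 °C, plated on poly-D-lysine and used 12–48 h later. Whole-cell voltage clamp used 100 ms steps to 0 mV from −100 mV every 5 s, at room temperature. External solution: 20 mM NaCl with TEA, Cs and Cd, pH 7.4. Internal solution: CsCl, pH 7.2. Drug 0.01–10 mM, n = 50 cells, logistic fit.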

[41] = Effect on action potential in Wistar rat DRG neuron assessed as resting potential at 3 mM after 12 to 48 hrs by patch-clamp recordings (reference value: -60 +/- 1.1 mV); type: functional
[42] = Effect on action potential in Wistar rat DRG neuron assessed as maximum ascendant inclination at 1 mM after 12 to 48 hrs by patch-clamp recordings (reference value: 151.2 +/- 6.2 V/s); type: functional
[43] = Inhibition of voltage-gated sodium channel of Wistar rat dissociated DRG neuron assessed as inhibition of current induced of voltage-gated sodium current at -100 mV holding potential with 5 sec intervals by patch-clamp recordings; in short: as §2
Sciatic nerve [44] = experiment: Reduction in peak-to-peak amplitude of compound action potential in Wistar rat sciatic nerve after 180 mins by electrophysiology; type: functional, tissue-based; settings: 3 h; in short: as §1
[45] = Effect on action potential in Wistar rat DRG neuron assessed as amplitude reduction at 0.6 mM after 12 to 48 hrs by patch-clamp recordings (reference value: 79 +/- 1.3 mV); type: functional
[46] = Effect on action potential in Wistar rat DRG neuron assessed as duration at half maximal amplitute at 1 mM by intracellular recording (reference value: 1.6 +/- 0.1 ms)
[47] = Effect on action potential in Wistar rat DRG neuron assessed as amplitude reduction at 0.3 mM after 12 to 48 hrs by patch-clamp recordings (reference value: 79 +/- 1.3 mV); type: functional
[48] = Blockade of action potential in Wistar rat DRG neuron after 12 to 48 hrs by intracellular recordings
[49] = Effect on action potential in Wistar rat DRG neuron assessed as resting potential at 1 mM after 12 to 48 hrs by patch-clamp recordings (reference value: -60 +/- 1.1 mV); type: functional
[50] = Effect on action potential in Wistar rat DRG neuron assessed as resting potential at 0.3 mM after 12 to 48 hrs by patch-clamp recordings (reference value: -60 +/- 1.1 mV); type: functional
[51] = […] of Wistar rat sciatice nerve fiber excitability assessed as increase in rheobase at 0.6 mM (reference value: 3.30 +/- 0.06 V); type: functional

## Cc1ccc(C(C)C)cc1O [CARVACROL]
[1]
  Time: 1.5 ms
[2]
  Activity: 23.3 MΩ
[3]
  Time: 0 ms
[4]
  Activity: 29.3 MΩ
[5]
  Activity: -102.2 V/s
[6]
  Time: 1.6 ms
[7]
  Activity: 84.4 V/s
[8]
  Activity: 53.9 mV
[9]
  Activity: 56.5 V/s
[10]
  Activity: 128.6 V/s
Sciatic nerve [11]
  inhibition: inactive
[12]
  Activity: 0 V/s
[13]
  Activity: 26.7 MΩ
[14]
  Time: 0.9 ms
Sciatic nerve [15]
  inhibition: inactive
[16]
  Activity: -78.9 V/s
[17]
  Activity: 0 mV
[18]
  IC50: 500 µM
[19]
  Activity: -48 V/s
[20]
  Activity: 94.8 V/s
[21]
  Time: 75 microsec
[22]
  Activity: 77 mV
[23]
  Activity: 4.2 mV
[24]
  Activity: -62.7 V/s
Sciatic nerve [25]
  inhibition: Active
[26]
  Activity: 62.4%
[27]
  inhibition at 500 µM: 50%
[28]
  Activity: -60.2 mV
[29]
  Activity: 26.3 MΩ
[30]
  Activity: -4.5 V/s
[31]
  Time: 0.6 ms
Sciatic nerve [32]
  inhibition: Active
[33]
  Activity: -62.6 mV
[34]
  Activity: 27.1 MΩ
[35]
  Activity: -60.2 mV
Rattus norvegicus [36]
  inhibition: 70%
[37]
  Activity: 20.8 MΩ
Sciatic nerve [38]
  inhibition: Active
[39]
  Activity: 0 V/s
Rattus norvegicus [40]
  inhibition: Active
[41]
  Activity: -57.5 mV
[42]
  Activity: 4.4 V/s
[43]
  IC50: 370 µM
Sciatic nerve [44]
  IC50: 500 µM
[45]
  Activity: 32.1 mV
[46]
  Time: 0.2 ms
[47]
  Activity: 43.9 mV
[48]
  IC50: 360 µM
[49]
  Activity: -60.2 mV
[50]
  Activity: -59.7 mV
[51]
  Activity: 4.16 V

## CCN(CC)CC(=O)Nc1c(C)cccc1C [LIDOCAINE]
[18]
  IC50: 740 µM
[27]
  inhibition at 500 µM: 46%
